Measurements gathered from unrelated publications.
Lines come from different studies, so protocols differ. ≈ marks a conversion by molar mass, not a printed value.

SMILES | tested on | assay | system | conditions | endpoint | value
Cc1c(C)c2c(c(C)c1O)CCC(C)(C(=O)O)O2 (centres unmarked) |  | ABTS scavenging |  |  | IC50 | 6.16 µg/mL
Nc1ncnc2c([C@@H]3N[C@H](CO)[C@@H](O)[C@H]3O)c[nH]c12 | Western equine encephalitis virus | viral replication, inhibitor | Vero 76 | 3 µM | inhibition | 0.5%
C[C@@H]1[C@H](O)[C@@H](C)/C=C/C=C/C=C/C=C/C=C/C=C/C=C/[C@H](O[C@@H]2O[C@H](C)[C@@H](O)[C@H](N)[C@@H]2O)C[C@@H]2O[C@](O)(C[C@@H](O)C[C@@H](O)[C@H](O)CC[C@@H](O)C[C@@H](O)CC(=O)O[C@H]1C)C[C@H](O)[C@H]2C(=O)O | Leishmania donovani | parasite growth | THP-1 | intracellular, amastigote | IC90 | 1.7 µg/mL (≈ 1.84 µM)
Cc1nc2c(N)nc(=O)[nH]c2n1C(Cc1c[nH]c2ccccc12)C(=O)O (centres unmarked) | unidentified influenza virus | viral replication | A549, H1N1 PR8 | 24 h | IC50 | 0.51 µM
O=C(c1ccc(F)cc1)c1c[nH]c2ncc(-c3ccc(N4CCOCC4)nc3)cc12 | A549 | cell growth or viability, MTT |  | 10 µM, 48 h | viability | 77.1%
N=C(N)c1ccc(OCCCCCOc2ccc(C(=N)N)cc2)cc1 | Leishmania donovani | parasite growth, resazurin |  | 72 h, promastigote | IC90 | 2 µg/mL (≈ 5.87 µM)
CC(C)=CCC/C(C)=C/COc1cc(O)cc(O)c1C(=O)c1ccccc1 |  | ABTS scavenging |  |  | IC50 | 3750 µM
C[C@]12CCC(=O)C[C@@H]1CC[C@@H]1[C@@H]2CC[C@@]2(C)[C@H]1CC[C@]2(C)O | NIH3T3 | cell growth or viability, MTT |  | 24 h | IC50 | > 30 µM
Cc1nc2c(N)nc(N)nc2n1CC(=O)O | unidentified influenza virus | viral replication | A549, H1N1 PR8 | 24 h | IC50 | 0.526 µM
C[C@]1(COc2ccc(N3CCC(Oc4ccc(OC(F)(F)F)cc4)CC3)cc2)Cn2cc([N+](=O)[O-])nc2O1 | Leishmania donovani | parasite growth |  | promastigote | IC50 | 0.249 µM
O=C(N/N=C1\C(=O)N(Cc2ccccc2)c2ccc(Cl)cc21)c1cc2ccccc2[nH]1 | A549 | cell growth or viability, imaging |  | 24 h | IC50 | 1.77 µM
Oc1c(Cl)cc(Cl)cc1Sc1cc(Cl)cc(Cl)c1O | Betapolyomavirus hominis | viral replication, inhibitor, qPCR | Vero | 30 µM, 5 days | inhibition | ~70%
O=c1c(O[C@@H]2O[C@H](CO)[C@H](O)[C@H](O)[C@H]2O)c(-c2ccc(O)c(O)c2)oc2cc(O)cc(O)c12 |  | ABTS scavenging, absorbance |  | 5 min | IC50 | 6.61 µM
COC(=O)C(Cc1c[nH]c2ccccc12)n1c(C)nc2c(N)nc(=O)[nH]c21 (centres unmarked) | unidentified influenza virus | viral replication | A549, H1N1 PR8 | 24 h | IC50 | 0.31 µM
O=C(c1cccc(F)c1)c1c[nH]c2ncc(-c3ccc(N4CCNCC4)nc3)cc12 | A549 | cell growth or viability, MTT |  | 10 µM, 48 h | viability | 62.8%
O=C(NCCCCCCNc1c2c(nc3ccccc13)CCCC2)c1ccccc1O |  | ABTS scavenging |  | 1 h | IC50 | 21.3 µM
Cc1nc2c(N)nc(=O)[nH]c2n1CC(=O)O | unidentified influenza virus | viral replication | A549, H1N1 PR8 | 24 h | IC50 | 0.039 µM
